# Test results from ChEMBL document CHEMBL1121608, “Modification of the 5' position of purine nucleosides. 2. Synthesis and some cardiovascular properties of adenosine-5'-(N-substituted)carboxamides” (J Med Chem, 1980).
# System: Canis familiaris
# Assay: Total time in minutes elapsed from the initiation of the change until return to the pretest value of blood pressure in coronary sinus of anesthetized dog at intravenous dosage of 0.01 mg/kg
# Type: functional, Canis lupus familiaris
# Conditions: not given
row,Structure (SMILES),Duration [min]
1,CC(=O)OC1[C@@H](C(=O)NC2CC2)O[C@@H](n2cnc3c(N)ncnc32)[C@H]1OC(C)=O (some centres undefined),270
2,Nc1ncnc2c1ncn2[C@@H]1O[C@H](C(=O)NC2CCC2)[C@@H](O)[C@H]1O,90
3,Nc1ncnc2c1ncn2[C@@H]1O[C@H](C(=O)NC2CC2)[C@@H](O)[C@H]1O,150
4,CCNC(=O)[C@H]1O[C@@H](n2cnc3c(N)ncnc32)[C@@H](OC(C)=O)C1OC(C)=O (some centres undefined),70
5,CC(C)NC(=O)[C@H]1OC(n2cnc3c(N)ncnc32)[C@H](O)[C@@H]1O (some centres undefined),70
6,C=CCNC(=O)[C@H]1OC(n2cnc3c(N)ncnc32)[C@H](O)[C@@H]1O (some centres undefined),0

# System: Canis familiaris
# Assay: Total time in minutes elapsed from the initiation of the change until return to the pretest value of heart rate in coronary sinus of anesthetized dog at intravenous dosage of 0.01 mg/kg
# Type: functional, Canis lupus familiaris
# Conditions: not given
row,Structure (SMILES),Duration [min]
1,CC(=O)OC1[C@@H](C(=O)NC2CC2)O[C@@H](n2cnc3c(N)ncnc32)[C@H]1OC(C)=O (some centres undefined),270
2,Nc1ncnc2c1ncn2[C@@H]1O[C@H](C(=O)NC2CCC2)[C@@H](O)[C@H]1O,48
3,Nc1ncnc2c1ncn2[C@@H]1O[C@H](C(=O)NC2CC2)[C@@H](O)[C@H]1O,150
4,CCNC(=O)[C@H]1O[C@@H](n2cnc3c(N)ncnc32)[C@@H](OC(C)=O)C1OC(C)=O (some centres undefined),120
5,CC(C)NC(=O)[C@H]1OC(n2cnc3c(N)ncnc32)[C@H](O)[C@@H]1O (some centres undefined),240
6,C=CCNC(=O)[C@H]1OC(n2cnc3c(N)ncnc32)[C@H](O)[C@@H]1O (some centres undefined),0

# System: Canis familiaris
# Assay: Total time in minutes elapsed from the initiation of the change until return to the pretest value of oxygen partial pressure in coronary sinus of anesthetized dog at intravenous dosage of 0.01 mg/kg
# Type: functional, Canis lupus familiaris
# Conditions: not given
row,Structure (SMILES),Duration [min]
1,CC(=O)OC1[C@@H](C(=O)NC2CC2)O[C@@H](n2cnc3c(N)ncnc32)[C@H]1OC(C)=O (some centres undefined),270
2,Nc1ncnc2c1ncn2[C@@H]1O[C@H](C(=O)NC2CCC2)[C@@H](O)[C@H]1O,90
3,Nc1ncnc2c1ncn2[C@@H]1O[C@H](C(=O)NC2CC2)[C@@H](O)[C@H]1O,150
4,CCNC(=O)[C@H]1O[C@@H](n2cnc3c(N)ncnc32)[C@@H](OC(C)=O)C1OC(C)=O (some centres undefined),120
5,CC(C)NC(=O)[C@H]1OC(n2cnc3c(N)ncnc32)[C@H](O)[C@@H]1O (some centres undefined),240
6,C=CCNC(=O)[C@H]1OC(n2cnc3c(N)ncnc32)[C@H](O)[C@@H]1O (some centres undefined),20

# System: Canis familiaris
# Assay: Tested for percent increase in coronary sinus partial pressure of oxygen (PO2) in open chest anesthetized dog at intravenous dosage of 0.01 mg/kg
# Type: functional, Canis lupus familiaris
# Conditions: not given
row,Structure (SMILES),PO2 [%]
1,CC(=O)OC1[C@@H](C(=O)NC2CC2)O[C@@H](n2cnc3c(N)ncnc32)[C@H]1OC(C)=O (some centres undefined),67
2,Nc1ncnc2c1ncn2[C@@H]1O[C@H](C(=O)NC2CCC2)[C@@H](O)[C@H]1O,79
3,Nc1ncnc2c1ncn2[C@@H]1O[C@H](C(=O)NC2CC2)[C@@H](O)[C@H]1O,136
4,CCNC(=O)[C@H]1O[C@@H](n2cnc3c(N)ncnc32)[C@@H](OC(C)=O)C1OC(C)=O (some centres undefined),52
5,CC(C)NC(=O)[C@H]1OC(n2cnc3c(N)ncnc32)[C@H](O)[C@@H]1O (some centres undefined),43
6,C=CCNC(=O)[C@H]1OC(n2cnc3c(N)ncnc32)[C@H](O)[C@@H]1O (some centres undefined),129

# System: Canis familiaris
# Assay: Tested for the percent increase in aortic blood pressure (BP) in open chest anesthetized dog at intravenous dosage of 0.01 mg/kg
# Type: functional, Canis lupus familiaris, Artery
# Conditions: not given
# In short: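 Open-chest anesthetized dogs, compound given iv at the stated dose. Aortic blood pressure is reported as the change from the control (pre-dose) value. Other set-up follows the group's earlier cardiovascular protocol.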
row,Structure (SMILES),BP [%]
1,CC(=O)OC1[C@@H](C(=O)NC2CC2)O[C@@H](n2cnc3c(N)ncnc32)[C@H]1OC(C)=O (some centres undefined),31
2,CCNC(=O)[C@H]1O[C@@H](n2cnc3c(N)ncnc32)[C@@H](OC(C)=O)C1OC(C)=O (some centres undefined),12
3,C=CCNC(=O)[C@H]1OC(n2cnc3c(N)ncnc32)[C@H](O)[C@@H]1O (some centres undefined),0

# System: not listed separately
# Assay: Lethal dose in mice after intraperitoneal administration
# Type: toxicity, organism-based
# Conditions: mouse, in vivo, ip
# In short: (§1)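 Male and female mice, three per dose group, were given the compound by the stated route in increments of 0.5 log doses. The LD50 was estimated as an approximate value.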
row,Structure (SMILES),LD50 [mg/kg]
1,CC(=O)OC1[C@@H](C(=O)NC2CC2)O[C@@H](n2cnc3c(N)ncnc32)[C@H]1OC(C)=O (some centres undefined),5
2,Nc1ncnc2c1ncn2[C@@H]1O[C@H](C(=O)NC2CCC2)[C@@H](O)[C@H]1O,2
3,Nc1ncnc2c1ncn2[C@@H]1O[C@H](C(=O)NC2CC2)[C@@H](O)[C@H]1O,2
4,CCNC(=O)[C@H]1O[C@@H](n2cnc3c(N)ncnc32)[C@@H](OC(C)=O)C1OC(C)=O (some centres undefined),2
5,CC(C)NC(=O)[C@H]1OC(n2cnc3c(N)ncnc32)[C@H](O)[C@@H]1O (some centres undefined),5
6,C=CCNC(=O)[C@H]1OC(n2cnc3c(N)ncnc32)[C@H](O)[C@@H]1O (some centres undefined),200

# System: not listed separately
# Assay: Lethal dose in mice after peroral administration
# Type: toxicity, organism-based
# Conditions: mouse, in vivo, po
# In short: as §1
row,Structure (SMILES),LD50 [mg/kg]
1,CC(=O)OC1[C@@H](C(=O)NC2CC2)O[C@@H](n2cnc3c(N)ncnc32)[C@H]1OC(C)=O (some centres undefined),20
2,Nc1ncnc2c1ncn2[C@@H]1O[C@H](C(=O)NC2CCC2)[C@@H](O)[C@H]1O,5
3,Nc1ncnc2c1ncn2[C@@H]1O[C@H](C(=O)NC2CC2)[C@@H](O)[C@H]1O,5
4,CCNC(=O)[C@H]1O[C@@H](n2cnc3c(N)ncnc32)[C@@H](OC(C)=O)C1OC(C)=O (some centres undefined),2
5,CC(C)NC(=O)[C@H]1OC(n2cnc3c(N)ncnc32)[C@H](O)[C@@H]1O (some centres undefined),5
6,C=CCNC(=O)[C@H]1OC(n2cnc3c(N)ncnc32)[C@H](O)[C@@H]1O (some centres undefined),> 1000
